Consider two compounds from ChEMBL document CHEMBL1909630, “Azaxanthene based selective glucocorticoid receptor modulators: design, synthesis, and pharmacological evaluation of (S)-4-(5-(1-((1,3,4-thiadiazol-2-yl)amino)-2-methyl-1-oxopropan-2-yl)-5H-chromeno[2,3-b]pyridin-2-yl)-2-fluoro-N,N-dimethylbenzamide (BMS-776532) and its methylene homologue …” (J Med Chem, 2011).

Data set [1] has as its target T1, Glucocorticoid receptor (Homo sapiens, UniProt P04150).
T1 sequence (P04150 whole entry): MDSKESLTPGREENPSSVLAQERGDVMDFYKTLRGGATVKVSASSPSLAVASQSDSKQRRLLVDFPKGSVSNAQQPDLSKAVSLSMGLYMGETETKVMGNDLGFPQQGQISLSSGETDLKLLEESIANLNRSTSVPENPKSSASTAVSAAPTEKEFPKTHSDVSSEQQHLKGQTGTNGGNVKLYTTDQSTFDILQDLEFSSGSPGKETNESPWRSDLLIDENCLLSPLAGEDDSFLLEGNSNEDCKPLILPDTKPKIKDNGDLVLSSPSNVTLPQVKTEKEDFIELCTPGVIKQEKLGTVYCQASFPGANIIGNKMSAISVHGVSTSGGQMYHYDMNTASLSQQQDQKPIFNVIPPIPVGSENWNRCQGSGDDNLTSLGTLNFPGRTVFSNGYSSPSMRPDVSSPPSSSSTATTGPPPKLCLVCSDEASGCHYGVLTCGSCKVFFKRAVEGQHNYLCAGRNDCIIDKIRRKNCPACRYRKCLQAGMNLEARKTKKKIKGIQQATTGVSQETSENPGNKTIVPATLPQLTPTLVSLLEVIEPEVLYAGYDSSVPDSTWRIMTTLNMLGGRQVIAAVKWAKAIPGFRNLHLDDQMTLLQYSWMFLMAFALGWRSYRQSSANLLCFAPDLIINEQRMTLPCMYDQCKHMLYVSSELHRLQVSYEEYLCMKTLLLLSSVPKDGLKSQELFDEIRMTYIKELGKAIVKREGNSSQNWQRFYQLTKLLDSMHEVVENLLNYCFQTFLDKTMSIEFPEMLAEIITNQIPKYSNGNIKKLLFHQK
Kind of data set: Displacement of GS-red from glucocorticoid receptor by fluorescence polarization assay. For orientation: Fluorescence polarisation rises when a labelled molecule tumbles more slowly, as on binding a larger partner.

Data set [2] in a line: Membrane permeability by PAMPA. It counts as ADME.
The target in a further data set is T2, Progesterone receptor (Homo sapiens, UniProt P06401).
T2 sequence (P06401 whole entry): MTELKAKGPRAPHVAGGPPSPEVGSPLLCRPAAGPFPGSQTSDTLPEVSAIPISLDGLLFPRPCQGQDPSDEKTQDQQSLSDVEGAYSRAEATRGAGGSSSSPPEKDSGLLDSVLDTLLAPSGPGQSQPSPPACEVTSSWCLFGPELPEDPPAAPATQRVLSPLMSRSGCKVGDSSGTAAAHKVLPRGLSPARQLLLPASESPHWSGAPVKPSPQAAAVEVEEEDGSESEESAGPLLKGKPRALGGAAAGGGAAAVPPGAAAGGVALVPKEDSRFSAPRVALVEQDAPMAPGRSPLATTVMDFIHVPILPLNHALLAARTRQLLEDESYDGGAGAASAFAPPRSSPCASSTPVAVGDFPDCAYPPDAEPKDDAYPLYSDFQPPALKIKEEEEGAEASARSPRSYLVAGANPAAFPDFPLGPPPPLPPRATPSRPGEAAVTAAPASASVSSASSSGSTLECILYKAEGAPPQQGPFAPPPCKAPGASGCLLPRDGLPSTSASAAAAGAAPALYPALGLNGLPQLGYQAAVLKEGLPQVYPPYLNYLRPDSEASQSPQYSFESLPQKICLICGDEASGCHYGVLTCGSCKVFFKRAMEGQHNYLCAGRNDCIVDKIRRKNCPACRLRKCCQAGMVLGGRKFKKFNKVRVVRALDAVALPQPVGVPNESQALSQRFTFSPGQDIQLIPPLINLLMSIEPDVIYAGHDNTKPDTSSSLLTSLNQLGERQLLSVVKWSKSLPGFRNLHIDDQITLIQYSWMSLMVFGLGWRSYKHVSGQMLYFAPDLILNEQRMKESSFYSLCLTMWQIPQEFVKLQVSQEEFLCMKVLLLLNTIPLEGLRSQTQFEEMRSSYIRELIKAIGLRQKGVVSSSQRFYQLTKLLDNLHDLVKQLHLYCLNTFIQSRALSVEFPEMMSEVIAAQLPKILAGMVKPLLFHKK
Kind of data set: Displacement of fluorescently labeled ligand from progesterone receptor by fluorescence polarization assay.

Data set [3] relates to Blood. Put plainly: Antiinflammatory activity in Sprague-Dawley rat whole blood assessed as inhibition of LPS-induced TNFalpha production.
Data set [4] concerns Rattus norvegicus. Put plainly: Antiinflammatory activity in po dosed Freund's complete adjuvant-induced Lewis rat arthritis model assessed as reduction in onset of arthritis. It counts as functional, organism-based. In a few lines: (§1)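 Male Lewis rats were inoculated with Mycobacterium butyricum in incomplete Freund's adjuvant. Oral dosing was daily and preventative, running from day 0 to day 21. Onset and progression of arthritis were followed, and ED50 was estimated from the dose response.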

Data set [5] concerns Rattus norvegicus. Kind of data set: Antiinflammatory activity in po dosed Freund's complete adjuvant-induced Lewis rat arthritis model assessed as reduction in paw swelling administered once daily for 21 days. Type of data set: functional. The settings on record: 504 h. In a few lines: as §1
For data set [6], the system named is Blood. Kind of data set: Antiinflammatory activity in human whole blood assessed as inhibition of TNF-alpha-induced IL-8 production after overnight incubation by ELISA relative to dexamethasone. It counts as functional. (In an ELISA, binding on a coated surface is turned into a signal by an enzyme label.)
A short description of data set [7]: Drug level in plasma of Sprague-Dawley rat at 30 mg/kg, po measured after 6 hrs. It counts as ADME, organism-based. Also on record: dose 30 mg/kg, route oral. The settings on record: read-out: Drug uptake. In a few lines: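 Plasma exposure was measured in Sprague-Dawley rats 6 h after a single oral dose of 30 mg/kg given in the carrageenan paw edema study.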

The nature of data set [8]: Volume of distribution at steady state in Sprague-Dawley rat at 1 mg/kg, iv. It counts as ADME, organism-based. Also on record: dose 1 mg/kg, route intravenous. The settings on record: in vivo, read-out: Vdss. Put shortly:
(§2)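 Male Sprague-Dawley rats received a single intravenous (1 mg/kg) or oral (10 or 50 mg/kg) dose. Plasma pharmacokinetic parameters were derived from these profiles.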

The target in data set [9] is T1, Glucocorticoid receptor. Kind of data set: Transrepression activity at glucocorticoid receptor alpha in phorbol myristate acetate-stimulated human A549 cells assessed as inhibition of AP1 response element by luciferase reporter gene assay. Type of data set: cell-based. Background: In a reporter assay the amount or activity of a reporter protein is the signal.
Data set [10] is described as follows: Half life in Sprague-Dawley rat at 1 mg/kg, iv. It counts as ADME, organism-based. On the set-up: dose 1 mg/kg, route intravenous. The settings on record: in vivo. Put shortly: as §2

Consider `CN(C)C(=O)c1ccc(-c2ccc3c(n2)Oc2ccccc2[C@H]3C(C)(C)C(=O)Nc2nncs2)cc1F`, for which the Ki (commonly a dissociation constant, usually derived from enzyme kinetics or from competition with a known ligand) at Glucocorticoid receptor [1] was determined as 0.00194 µM; at Progesterone receptor, 1.53 µM. Also, the permeability entry in [2] is reported as “permeable”. For the same compound, the EC50 (in general, the midpoint of the concentration-response curve) with Blood [3] was determined as 0.189 µM; on Glucocorticoid receptor [9] it was 0.0332 µM. The Activity result with Rattus norvegicus [4] is “Dose-dependent effect”. The ED50 (commonly the dose at which the effect has come halfway, by size or by number of responders) in the data set with Rattus norvegicus [5] worked out at 17 mg/kg. For the same compound, the Imax in the data set on Blood [6] turned out to be 55%. Also, the concentration at 6 h in data set [7] came out at 0.788 µM. Further, in data set [8], the Vd was found to be 1 L/kg. The half-life (usually how long it takes for the measured level to halve) in data set [10] was 36 min.
For `CCN(C)C(=O)c1ccc(-c2ccc3c(n2)Oc2ccccc2[C@@H]3C(C)(C)C(=O)Nc2nncs2)cc1F`, the Ki at Glucocorticoid receptor [1] stood at 0.00164 µM; at Progesterone receptor, 1.83 µM. Moreover, the permeability entry in data set [2] is listed as “permeable”. For the same compound, the EC50 in the data set on Blood [3] was found to be 0.215 µM; on Glucocorticoid receptor [9], 0.0177 µM. In addition, the Activity result in the data set with Rattus norvegicus [4] was “Dose-dependent effect”. Further, in the data set on Rattus norvegicus [5], the ED50 came to 8 mg/kg. Besides, the Imax with Blood [6] is 76%. In addition, the concentration at 6 h in data set [7] is 1.11 µM. In data set [8], the Vd was determined as 0.5 L/kg. The half-life in data set [10] was 24 min.
